Experimental data from ChEMBL document CHEMBL4411337, “2-Aminothiazole Derivatives as Selective Allosteric Modulators of the Protein Kinase CK2. 1. Identification of an Allosteric Binding Site” (J Med Chem, 2019).
Active and inactive are the calls of the source. No cut-off for these calls is given here.

Experiments:
[1] = biological target: T1, Casein kinase II alpha/beta (Homo sapiens) (UniProt P67870+P68400); assay: Inhibition of recombinant human GST-tagged CK2alpha2/CK2beta2 at 20 uM in presence of ATP and increasing CK2beta levels by radiometric kinase assay; type: protein-complex assay
T1 sequence (P67870 2-215 limits assumed): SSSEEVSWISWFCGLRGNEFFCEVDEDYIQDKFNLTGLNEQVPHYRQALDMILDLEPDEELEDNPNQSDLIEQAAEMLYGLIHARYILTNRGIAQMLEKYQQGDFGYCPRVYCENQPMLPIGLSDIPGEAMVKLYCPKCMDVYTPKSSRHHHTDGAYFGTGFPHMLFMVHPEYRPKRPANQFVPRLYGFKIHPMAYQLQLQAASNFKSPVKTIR
T1 sequence (P68400 whole entry partner): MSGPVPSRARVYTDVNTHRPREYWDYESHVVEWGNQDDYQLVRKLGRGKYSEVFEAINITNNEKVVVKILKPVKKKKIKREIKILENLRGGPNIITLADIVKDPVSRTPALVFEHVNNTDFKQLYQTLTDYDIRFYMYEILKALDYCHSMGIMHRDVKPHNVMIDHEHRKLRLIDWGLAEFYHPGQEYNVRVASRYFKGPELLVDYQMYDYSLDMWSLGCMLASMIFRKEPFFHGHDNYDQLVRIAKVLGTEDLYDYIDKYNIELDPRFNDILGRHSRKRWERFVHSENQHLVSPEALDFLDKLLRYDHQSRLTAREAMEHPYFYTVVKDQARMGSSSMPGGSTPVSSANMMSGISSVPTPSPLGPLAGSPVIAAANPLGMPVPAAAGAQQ
In short: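 CK2α fixed at 150 nM and inhibitor fixed at 20 μM. CK2β was titrated at increasing concentrations and activity was read in the radiometric assay.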

[2] = biological target: Tyrosine-protein kinase Lyn (Homo sapiens) (UniProt P07948); assay: Inhibition of LYN (unknown origin) assessed as residual activity at 50 uM relative to control
In short: (§1)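 Selectivity profiling against a panel of 44 human kinases. For each kinase, ATP was set to that kinase's Km. Values are residual activity in duplicate assays.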

[3] = biological target: T1, Casein kinase II alpha/beta (Homo sapiens); assay: Inhibition of recombinant human GST-tagged CK2alpha2/CK2beta2 at 15 uM in presence of ATP by radiometric kinase assay; type: protein-complex assay
[4] = biological target: Serine/threonine-protein kinase STK11 (Homo sapiens) (UniProt Q15831); assay: Inhibition of LKB1 (unknown origin) assessed as residual activity at 50 uM relative to control; in short: as §1
[5] = biological target: Proto-oncogene tyrosine-protein kinase Src (Homo sapiens) (UniProt P12931); assay: Inhibition of cSRC (unknown origin) assessed as residual activity at 50 uM relative to control
Chain of Proto-oncogene tyrosine-protein kinase Src (Homo sapiens) (P12931 2-536 limits assumed): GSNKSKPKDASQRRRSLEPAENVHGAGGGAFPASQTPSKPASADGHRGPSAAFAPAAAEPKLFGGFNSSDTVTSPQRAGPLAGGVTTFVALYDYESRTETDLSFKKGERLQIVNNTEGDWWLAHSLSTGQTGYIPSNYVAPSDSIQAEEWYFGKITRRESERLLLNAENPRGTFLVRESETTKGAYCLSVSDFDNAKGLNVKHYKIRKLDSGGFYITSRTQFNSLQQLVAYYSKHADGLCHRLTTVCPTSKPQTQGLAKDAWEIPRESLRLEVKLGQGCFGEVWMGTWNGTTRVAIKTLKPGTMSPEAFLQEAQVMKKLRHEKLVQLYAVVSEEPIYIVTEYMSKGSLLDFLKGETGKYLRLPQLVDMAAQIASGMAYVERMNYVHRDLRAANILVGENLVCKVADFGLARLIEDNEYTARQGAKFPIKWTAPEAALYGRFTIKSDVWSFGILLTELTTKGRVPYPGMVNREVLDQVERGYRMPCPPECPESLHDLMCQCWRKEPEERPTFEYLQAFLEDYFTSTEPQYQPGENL
In short: (§2)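 Profiling panel of 44 human kinases. ATP set to each kinase's Km. Run in duplicate; duplicates within 15–17% of each other.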

[6] = biological target: T2, Casein kinase II subunit alpha (Homo sapiens, UniProt P68400); assay: Inhibition of CK2alpha (unknown origin) assessed as residual activity at 50 uM relative to control; in short: as §1
[7] = biological target: Mitogen-activated protein kinase 1 (Homo sapiens) (UniProt P28482); assay: Inhibition of MAPK1 (unknown origin) assessed as residual activity at 50 uM relative to control; in short: as §1
[8] = biological target: Homeodomain-interacting protein kinase 3 (Homo sapiens) (UniProt Q9H422); assay: Inhibition of HIPK3 (unknown origin) assessed as residual activity at 50 uM relative to control; in short: as §1
[9] = biological target: Rho-associated protein kinase 1 (Homo sapiens) (UniProt Q13464); assay: Inhibition of ROCK1 (unknown origin) assessed as residual activity at 50 uM relative to control; in short: as §2
Chain of Rho-associated protein kinase 1 (Homo sapiens) (Q13464 2-1354 limits assumed): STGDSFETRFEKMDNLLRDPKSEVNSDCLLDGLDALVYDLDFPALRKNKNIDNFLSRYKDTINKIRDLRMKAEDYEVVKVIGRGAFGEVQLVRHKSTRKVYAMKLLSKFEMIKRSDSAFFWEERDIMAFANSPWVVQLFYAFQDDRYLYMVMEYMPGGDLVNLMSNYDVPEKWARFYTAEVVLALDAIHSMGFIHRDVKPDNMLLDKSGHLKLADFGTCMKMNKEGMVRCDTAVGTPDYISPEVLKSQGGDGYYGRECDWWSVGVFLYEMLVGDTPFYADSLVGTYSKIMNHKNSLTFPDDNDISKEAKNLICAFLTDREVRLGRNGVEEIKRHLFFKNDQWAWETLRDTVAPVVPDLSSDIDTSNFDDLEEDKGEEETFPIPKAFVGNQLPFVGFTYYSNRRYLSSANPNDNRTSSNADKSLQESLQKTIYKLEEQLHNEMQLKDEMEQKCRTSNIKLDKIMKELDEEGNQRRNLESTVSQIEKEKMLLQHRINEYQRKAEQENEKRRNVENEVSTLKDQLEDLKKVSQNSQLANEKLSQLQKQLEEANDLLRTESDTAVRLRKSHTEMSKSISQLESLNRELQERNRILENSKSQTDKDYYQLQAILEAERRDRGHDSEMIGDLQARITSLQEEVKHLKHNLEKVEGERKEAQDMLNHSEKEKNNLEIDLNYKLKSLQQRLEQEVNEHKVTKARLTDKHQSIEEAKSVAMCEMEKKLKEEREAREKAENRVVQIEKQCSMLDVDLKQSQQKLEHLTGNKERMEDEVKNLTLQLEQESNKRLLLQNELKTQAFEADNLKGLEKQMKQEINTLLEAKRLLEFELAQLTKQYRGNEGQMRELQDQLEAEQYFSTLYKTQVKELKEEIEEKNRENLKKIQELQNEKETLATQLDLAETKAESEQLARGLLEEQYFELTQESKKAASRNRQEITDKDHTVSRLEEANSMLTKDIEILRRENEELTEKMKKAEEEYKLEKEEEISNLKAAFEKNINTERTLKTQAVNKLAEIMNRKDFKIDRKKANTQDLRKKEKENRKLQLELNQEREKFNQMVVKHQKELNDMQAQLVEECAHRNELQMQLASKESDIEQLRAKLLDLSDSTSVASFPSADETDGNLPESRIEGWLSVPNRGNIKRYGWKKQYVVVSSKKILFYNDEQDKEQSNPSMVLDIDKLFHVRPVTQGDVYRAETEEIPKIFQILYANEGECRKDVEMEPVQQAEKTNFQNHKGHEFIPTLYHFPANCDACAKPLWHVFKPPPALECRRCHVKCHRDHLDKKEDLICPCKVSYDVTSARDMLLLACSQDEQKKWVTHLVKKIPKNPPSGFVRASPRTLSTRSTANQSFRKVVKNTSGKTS

[10] = biological target: Cyclin-dependent kinase 2/cyclin E1 (Homo sapiens) (UniProt P24864+P24941); assay: Inhibition of CDK2/cyclin E (unknown origin) assessed as residual activity at 50 uM relative to control; type: protein-complex assay; in short: as §1
[11] = biological target: Homeodomain-interacting protein kinase 1 (Homo sapiens) (UniProt Q86Z02); assay: Inhibition of HIPK1 (unknown origin) assessed as residual activity at 50 uM relative to control; in short: as §1
[12] = biological target: Serine/threonine-protein kinase mTOR (Homo sapiens) (UniProt P42345); assay: Inhibition of MTOR (unknown origin) assessed as residual activity at 50 uM relative to control; in short: as §1
[13] = biological target: CDK9/cyclin T1 (Homo sapiens) (UniProt O60563+P50750); assay: Inhibition of CDK9/cyclin T1 (unknown origin) assessed as residual activity at 50 uM relative to control; type: protein-complex assay; in short: as §1
[14] = biological target: Muscle, skeletal receptor tyrosine-protein kinase (Homo sapiens) (UniProt O15146); assay: Inhibition of MUSK (unknown origin) assessed as residual activity at 50 uM relative to control; in short: as §1
[15] = biological target: Platelet-derived growth factor receptor alpha (Homo sapiens) (UniProt P16234); assay: Inhibition of PDGFRalpha (unknown origin) assessed as residual activity at 50 uM relative to control; in short: as §1
[16] = biological target: Calcium/calmodulin-dependent protein kinase type 1 (Homo sapiens) (UniProt Q14012); assay: Inhibition of CAMK1 (unknown origin) assessed as residual activity at 50 uM relative to control; in short: as §1
[17] = biological target: RAF proto-oncogene serine/threonine-protein kinase (Homo sapiens) (UniProt P04049); assay: Inhibition of cRAF (unknown origin) assessed as residual activity at 50 uM relative to control; in short: as §2
[18] = biological target: Epidermal growth factor receptor (Homo sapiens) (UniProt P00533); assay: Inhibition of EGFR (unknown origin) assessed as residual activity at 50 uM relative to control; in short: as §1
[19] = biological target: Mast/stem cell growth factor receptor Kit (Homo sapiens) (UniProt P10721); assay: Inhibition of cKIT (unknown origin) assessed as residual activity at 50 uM relative to control; in short: as §2
[20] = biological target: RAC-alpha serine/threonine-protein kinase (Homo sapiens) (UniProt P31749); assay: Inhibition of PKBalpha (unknown origin) assessed as residual activity at 50 uM relative to control; in short: as §2
[21] = biological target: Cyclin-dependent kinase 1/cyclin B1 (Homo sapiens) (UniProt P06493+P14635); assay: Inhibition of CDK1/cyclin B (unknown origin) assessed as residual activity at 50 uM relative to control; type: protein-complex assay; in short: as §1
[22] = biological target: CDK6/cyclin D3 (Homo sapiens) (UniProt P30281+Q00534); assay: Inhibition of CDK6/cyclin D3 (unknown origin) assessed as residual activity at 50 uM relative to control; type: protein-complex assay; in short: as §1
[23] = biological target: Insulin receptor (Homo sapiens) (UniProt P06213); assay: Inhibition of activated IR (unknown origin) assessed as residual activity at 50 uM relative to control; in short: as §2
Chain of Insulin receptor (Homo sapiens) (P06213 28-758 limits assumed): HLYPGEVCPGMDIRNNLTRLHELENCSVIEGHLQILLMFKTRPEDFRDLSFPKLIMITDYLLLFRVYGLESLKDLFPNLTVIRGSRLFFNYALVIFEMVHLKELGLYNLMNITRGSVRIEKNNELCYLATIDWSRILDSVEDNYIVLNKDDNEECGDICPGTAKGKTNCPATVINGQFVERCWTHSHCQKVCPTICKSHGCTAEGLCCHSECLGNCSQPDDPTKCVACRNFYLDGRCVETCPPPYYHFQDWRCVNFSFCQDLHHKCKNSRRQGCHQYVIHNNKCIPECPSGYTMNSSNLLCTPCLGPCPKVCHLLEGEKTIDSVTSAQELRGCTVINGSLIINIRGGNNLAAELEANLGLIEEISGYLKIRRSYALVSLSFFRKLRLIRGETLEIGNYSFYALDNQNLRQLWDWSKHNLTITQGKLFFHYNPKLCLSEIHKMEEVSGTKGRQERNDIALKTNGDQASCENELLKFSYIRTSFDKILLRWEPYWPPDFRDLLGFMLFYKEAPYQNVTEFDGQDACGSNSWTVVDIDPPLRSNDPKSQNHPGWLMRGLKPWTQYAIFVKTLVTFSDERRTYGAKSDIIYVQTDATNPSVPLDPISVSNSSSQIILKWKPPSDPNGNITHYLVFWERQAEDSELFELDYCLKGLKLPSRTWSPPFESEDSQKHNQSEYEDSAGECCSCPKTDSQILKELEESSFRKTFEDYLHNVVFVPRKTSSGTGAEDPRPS
Chain of Insulin receptor (Homo sapiens) (P06213 763-1382 limits assumed): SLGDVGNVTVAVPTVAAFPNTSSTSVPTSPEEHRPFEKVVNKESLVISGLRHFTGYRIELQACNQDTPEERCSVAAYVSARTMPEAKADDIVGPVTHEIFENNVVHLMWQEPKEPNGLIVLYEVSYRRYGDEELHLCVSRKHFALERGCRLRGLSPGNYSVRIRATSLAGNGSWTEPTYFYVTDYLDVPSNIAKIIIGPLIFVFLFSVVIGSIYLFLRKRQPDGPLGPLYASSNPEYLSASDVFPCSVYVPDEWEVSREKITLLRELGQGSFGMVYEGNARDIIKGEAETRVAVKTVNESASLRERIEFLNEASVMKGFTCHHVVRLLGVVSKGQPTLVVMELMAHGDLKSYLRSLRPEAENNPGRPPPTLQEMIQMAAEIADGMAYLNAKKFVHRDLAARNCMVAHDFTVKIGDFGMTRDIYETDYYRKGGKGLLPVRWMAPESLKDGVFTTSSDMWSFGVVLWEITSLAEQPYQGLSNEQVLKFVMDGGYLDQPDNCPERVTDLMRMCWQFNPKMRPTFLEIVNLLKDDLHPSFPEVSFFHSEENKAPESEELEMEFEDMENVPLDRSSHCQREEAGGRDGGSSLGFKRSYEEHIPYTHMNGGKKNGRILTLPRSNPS

[24] = biological target: Aurora kinase B (Homo sapiens) (UniProt Q96GD4); assay: Inhibition of aurora B (unknown origin) assessed as residual activity at 50 uM relative to control; in short: as §2
[25] = biological target: Serine/threonine-protein kinase Chk2 (Homo sapiens) (UniProt O96017); assay: Inhibition of CHK2 (unknown origin) assessed as residual activity at 50 uM relative to control; in short: as §1
[26] = biological target: Ephrin type-A receptor 4 (Homo sapiens) (UniProt P54764); assay: Inhibition of EPHA4 (unknown origin) assessed as residual activity at 50 uM relative to control; in short: as §1
[27] = biological target: Aurora kinase A (Homo sapiens) (UniProt O14965); assay: Inhibition of aurora A (unknown origin) assessed as residual activity at 50 uM relative to control
[28] = biological target: Serine/threonine-protein kinase PAK 2 (Homo sapiens) (UniProt Q13177); assay: Inhibition of PAK2 (unknown origin) assessed as residual activity at 50 uM relative to control; in short: as §1
[29] = biological target: Tyrosine-protein kinase Yes (Homo sapiens) (UniProt P07947); assay: Inhibition of YES (unknown origin) assessed as residual activity at 50 uM relative to control; in short: as §2
[30] = biological target: Tyrosine-protein kinase JAK2 (Homo sapiens) (UniProt O60674); assay: Inhibition of JAK2 (unknown origin) assessed as residual activity at 50 uM relative to control; in short: as §1
Chain of Tyrosine-protein kinase JAK2 (Homo sapiens) (O60674 whole entry): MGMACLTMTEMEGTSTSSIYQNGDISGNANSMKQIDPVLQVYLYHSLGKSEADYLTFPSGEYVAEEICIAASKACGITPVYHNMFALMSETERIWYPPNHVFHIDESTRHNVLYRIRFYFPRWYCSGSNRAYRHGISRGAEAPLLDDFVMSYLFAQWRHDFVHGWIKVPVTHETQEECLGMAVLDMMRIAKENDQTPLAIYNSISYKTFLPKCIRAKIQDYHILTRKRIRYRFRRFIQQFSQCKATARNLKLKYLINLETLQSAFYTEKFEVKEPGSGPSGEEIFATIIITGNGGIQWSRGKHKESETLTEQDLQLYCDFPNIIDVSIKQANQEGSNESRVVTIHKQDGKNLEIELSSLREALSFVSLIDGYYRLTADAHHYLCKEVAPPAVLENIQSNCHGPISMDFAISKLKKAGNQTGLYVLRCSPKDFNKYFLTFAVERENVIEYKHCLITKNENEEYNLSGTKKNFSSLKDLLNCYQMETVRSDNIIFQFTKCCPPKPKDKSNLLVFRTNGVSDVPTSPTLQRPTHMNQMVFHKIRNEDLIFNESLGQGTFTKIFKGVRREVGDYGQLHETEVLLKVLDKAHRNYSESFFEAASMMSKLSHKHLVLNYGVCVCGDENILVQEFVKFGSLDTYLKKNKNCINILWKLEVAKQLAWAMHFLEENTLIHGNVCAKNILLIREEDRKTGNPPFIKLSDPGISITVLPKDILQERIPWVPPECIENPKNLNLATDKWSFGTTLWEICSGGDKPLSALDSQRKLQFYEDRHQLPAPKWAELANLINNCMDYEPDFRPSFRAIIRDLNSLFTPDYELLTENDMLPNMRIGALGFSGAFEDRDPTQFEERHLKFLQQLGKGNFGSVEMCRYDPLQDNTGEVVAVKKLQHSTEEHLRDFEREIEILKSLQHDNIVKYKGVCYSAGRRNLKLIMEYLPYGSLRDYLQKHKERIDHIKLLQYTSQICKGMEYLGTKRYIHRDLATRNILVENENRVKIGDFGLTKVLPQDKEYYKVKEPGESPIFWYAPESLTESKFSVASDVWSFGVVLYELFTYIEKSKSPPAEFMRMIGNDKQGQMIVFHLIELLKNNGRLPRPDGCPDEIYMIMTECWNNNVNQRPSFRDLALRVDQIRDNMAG

[31] = biological target: T2, Casein kinase II subunit alpha; assay: Inhibition of recombinant human GST-tagged CK2alpha in presence of ATP by radiometric kinase assay
Target sequence in this assay (P68400 whole entry): as the sequence (P68400 whole entry partner) above

[32] = biological target: T2, Casein kinase II subunit alpha; assay: Mixed-type inhibition of recombinant human GST-tagged CK2alpha in presence of ATP by Lineweaver-Burk plot analysis
Target sequence in this assay (P68400 whole entry): as the sequence (P68400 whole entry partner) above

[33] = biological target: Ribosomal protein S6 kinase alpha-1 (Homo sapiens) (UniProt Q15418); assay: Inhibition of RSK1 (unknown origin) assessed as residual activity at 50 uM relative to control; in short: as §2
[34] = biological target: CDK2/Cyclin A2 (Homo sapiens) (UniProt P24941+P20248); assay: Inhibition of CDK2/cyclin A (unknown origin) assessed as residual activity at 50 uM relative to control; type: protein-complex assay; in short: as §1

inhibition [1]: Active | Activity [2]: 104% | inhibition [3]: Active | Activity [4]: 85% | Activity [5]: 97% | Activity [6]: 0% | Activity [7]: 84% | Activity [8]: 98% | Activity [9]: 100% | Activity [10]: 101% | Activity [11]: 97% | Activity [12]: 104% | Activity [13]: 99% | Activity [14]: 62% | Activity [15]: 65% | Activity [16]: 101% | Activity [17]: 92% | Activity [18]: 26% | Activity [19]: 87% | Activity [20]: 85% | Activity [21]: 89% | Activity [22]: 95% | Activity [23]: 93% | Activity [24]: 74% | Activity [25]: 89% | Activity [26]: 45% | Activity [27]: 79% | Activity [28]: 102% | Activity [29]: 100% | Activity [30]: 104% | IC50 [31]: 7 µM | Ki [32]: 1.6 µM | Activity [33]: 99% | Activity [34]: 86%
SMILES: O=C(O)c1ccc(Nc2nc(-c3cccc([N+](=O)[O-])c3)cs2)cc1
